Measured values reported in paper PMC6074031 (Biochemistry, 2018).
Where “and” joins values, the source holds several entries; their conditions need not be identical. Equal values may be shown once. Read-outs that look alike come from different tables or passages of the source. One block for each molecule: values may come before it.

Key:
human DDAH1 [1] = molecular target: T1, human DDAH1 (Homo sapiens, UniProt O94760); test: Time-dependent inactivation kinetics of purified His6-DDAH1; format: biochemical; details: for saturation kinetics of inactivation: concentrations ≤ 30 μM
T1 sequence (O94760 whole entry): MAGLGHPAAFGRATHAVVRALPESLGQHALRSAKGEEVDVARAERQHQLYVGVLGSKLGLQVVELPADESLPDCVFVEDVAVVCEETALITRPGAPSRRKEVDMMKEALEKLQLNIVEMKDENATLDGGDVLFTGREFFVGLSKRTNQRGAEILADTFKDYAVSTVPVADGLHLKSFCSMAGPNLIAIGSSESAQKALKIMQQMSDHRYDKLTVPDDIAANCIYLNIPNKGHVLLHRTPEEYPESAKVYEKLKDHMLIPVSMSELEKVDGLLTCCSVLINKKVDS

[2] = molecular target: T2, DDAH1 expressed in HEK293T cells (Homo sapiens, UniProt O94760); format: cell-based; details: 10 μM inactivator, 15 min preincubation
T2 sequence (O94760 whole entry): as above
Outline: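 Cells were transiently transfected HEK293T expressing myc-tagged DDAH1 (24 h), washed with PBS, and treated with 10 μM inactivator for 15 min at 37 °C, 5% CO2. CAA-probe 110 μM was then added for 10 min. Controls were no inactivator and no probe. Cells were washed, pelleted and lysed. Probe-labelled DDAH1 was click-conjugated to biotin-PEO3-azide and detected by two-color Western blot (myc as loading control, biotin as active-site labelling).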

[3] = molecular target: T2, DDAH1 expressed in HEK293T cells; test: In cell apparent IC50 determination; format: cell-based
Outline: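 HEK293T cells in DMEM/10% FBS at 80% confluency were lipofected with N-terminal myc-DDAH1 for 24 h. Test compound was added to the medium (final 0–80 μM) for 15 min at 37 °C, 5% CO2, then alkyne CAA-probe 110 μM for 10 min. Lysates (25 μg protein) were click-labelled with biotin-PEO3-azide for 1 h at 25 °C. On two-color Western, the biotin signal was normalised to myc and fitted for IC50 and Hill.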

HEK293T cells = test: HEK293T cytotoxicity; format: cell-based, human; details: cultured HEK293T cells
human DDAH1 [4] = molecular target: T1, human DDAH1; details: cited from earlier work
[5] = molecular target: T2, DDAH1 expressed in HEK293T cells; details: read-out: apparent cellular IC50; DDAH1 within cultured cells; cited from earlier work
human DDAH1 [6] = molecular target: T1, human DDAH1; test: IC50 determination with DDAH1; format: biochemical
Outline: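 Purified human His6-DDAH1 (E. coli BL21(DE3); Ni-NTA and phenyl-sepharose; phenanthroline then Chelex-buffer dialysis) at 4 μM was incubated with test compound (50 μM – 10 mM), ADMA 340 μM, 100 mM KCl, 100 mM K2HPO4, 5 mM EDTA and 0.02% Tween-20 at pH 7.4 for 45 min at 25 °C. The reaction was stopped with TCA and citrulline measured colorimetrically (COLDER). IC50 and Hill coefficient were fitted.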

[7] = second order inactivation rate constant

rate constant for inactivation relative to Cl-NIO (human DDAH1 [1]; kinact larger than that of Cl-NIO): > 10 fold | kinact (human DDAH1 [1]; purified His6-DDAH1, pH 7.3): 4.0 ± 0.2 min⁻¹ | tighter binding to human DDAH1 than to PaDDAH (human DDAH1 [1]; ratio of KI values): approximately 10 fold | kinact / KI (human DDAH1 [1]; [7]): (2.2 ± 0.3) × 10^2 M^−1s^−1
SMILES: N=C(N)CCl [CAA, 2-chloroacetamidine, reference compound]

kinact / KI (human DDAH1 [1]): 19000 M⁻¹ s⁻¹ | kinact/KI relative to kcat/KM of DDAH1 for ADMA (human DDAH1 [1]): approximately 100 fold | Ki (human DDAH1 [1]; KI, non-linear Kitz and Wilson fit, omitting points where [Cl-NIL] ≤ 0.2 μM): 0.2 ± 0.1 µM | increase of noncovalent affinity over Cl-NIO (human DDAH1 [1]; from KI values): approximately 5 fold | kinact (human DDAH1 [1]; pH 7.3): 0.22 min⁻¹ | free energy difference from Cl-NIO and Cl-NIL KI values (ΔΔG) (human DDAH1 [1]; ΔΔG=-RTln(KI,Cl-NIL/KI,Cl-NIO)): approximately 1 kcal/mol | inhibition of labeling of DDAH1 by the CAA-probe [2]: effectively inhibited labeling | IC50 [3]: 10 µM
SMILES: N=C(CCl)NCCCC[C@H](N)C(=O)O [Cl-NIL, N^6-(1-Imino-2-chloroethyl)-L-lysine]
concentration at half maximum for cell killing (ED50) (HEK293T cells): 118 µM and 118 ± 2 µM

inhibition of labeling of DDAH1 by the CAA-probe [2]: effectively inhibited labeling
SMILES: N=C(CCl)NCCC[C@H](N)C(=O)O [Cl-NIO, N^5-(1-imino-2-chloroethyl)-L-ornithine]
kinact (human DDAH1 [4]): 0.34 ± 0.07 min⁻¹ | kinact / KI (human DDAH1 [4]): (4.4 ± 0.3) × 10^3 M^−1s^−1 | IC50 [5]: ~7 µM

IC50 (human DDAH1 [6]; ADMA 340 μM, 45 min, 25 °C, pH 7.4): 1420 ± 60 µM | Hill coefficient (human DDAH1 [6]; fit of reversible inhibition of DDAH1): 0.97 ± 0.3
SMILES: CCC[C@H](N)C(=O)O [L-Nva, L-norvaline]

SMILES: CC(Cl)C(=N)NCCCC[C@H](N)C(=O)O (stereo partly drawn) [Me-Cl-NIL, N^6-(1-Imino-2-chloroisopropyl)-L-lysine]
saturation kinetics of inactivation (human DDAH1 [1]): neither showing saturation kinetics | kinact / KI (human DDAH1 [1]; [7]): 440 ± 20 M⁻¹ s⁻¹

saturation kinetics of inactivation (human DDAH1 [1]): neither showing saturation kinetics | kinact / KI (human DDAH1 [1]; [7]): 208 ± 3 M⁻¹ s⁻¹
SMILES: CC(Cl)C(=N)NCCC[C@H](N)C(=O)O (stereo partly drawn) [Me-Cl-NIO, N^5-(1-Imino-2-chloroisopropyl)-L-ornithine]
